From ChEMBL document CHEMBL1144839, “Cytotoxic bastadin 24 from the Australian sponge Ianthella quadrangulata” (J Nat Prod, 2008)
≈ marks a conversion by molar mass, not a printed value.

Key:
HUVEC = assay: Antiangiogenic activity in HUVEC cells assessed as inhibition of hEGF-induced tubular formation at 1 ug/mL after 24 hrs relative to control; format: functional, Homo sapiens; design: scale not given: the % may be the effect or the level left
[1] = Cytotoxicity against human PC3M cells after 4 days by modified propidium iodide monolayer assay; format: functional, cell-based; settings: PC-3M, 96 h
In short: (§1)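 Part of a 36-line human tumor cell panel. Proliferation inhibition was measured over a range of concentrations, and an IC50 was derived for each cell line from its concentration–response.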

[2] = Cytotoxicity against human 276L cells after 4 days by modified propidium iodide monolayer assay; format: functional, cell-based; settings: 96 h; in short: as §1
[3] = Cytotoxicity against human 1752L cells after 4 days by modified propidium iodide monolayer assay; format: functional, cell-based; settings: 96 h; in short: as §1
[4] = Cytotoxicity against human 514L cells after 4 days by modified propidium iodide monolayer assay; format: functional, cell-based; settings: 96 h; in short: as §1
[5] = Cytotoxicity against human 899L cells after 4 days by modified propidium iodide monolayer assay; format: functional, cell-based; settings: 96 h; in short: as §1
[6] = Cytotoxicity against human 629L cells after 4 days by modified propidium iodide monolayer assay; format: functional, cell-based; settings: 96 h; in short: as §1
[7] = Cytotoxicity against human 486L cells after 4 days by modified propidium iodide monolayer assay; format: functional, cell-based; settings: 96 h; in short: as §1
[8] = Cytotoxicity against human 520L cells after 4 days by modified propidium iodide monolayer assay; format: functional, cell-based; settings: 96 h; in short: as §1
NCI-H460 = assay: Cytotoxicity against human H460 cells after 4 days by modified propidium iodide monolayer assay; format: functional, cell-based; settings: NCI-H460, 96 h; in short: as §1
[9] = Cytotoxicity against human 394NL cells after 4 days by modified propidium iodide monolayer assay; format: functional, cell-based; settings: 96 h; in short: as §1
OVCAR-3 = assay: Cytotoxicity against human OVCAR-3 cells after 4 days by modified propidium iodide monolayer assay; format: functional, cell-based; settings: OVCAR-3, 96 h; in short: as §1
SF-268 = assay: Cytotoxicity against human SF268 cells after 4 days by modified propidium iodide monolayer assay; format: functional, cell-based; settings: SF-268, 96 h; in short: as §1
MCF7 = assay: Cytotoxicity against human MCF7 cells after 4 days by modified propidium iodide monolayer assay; format: functional, cell-based; settings: MCF7, 96 h; in short: as §1
DU-145 = assay: Cytotoxicity against human DU145 cells after 4 days by modified propidium iodide monolayer assay; format: functional, cell-based; settings: DU-145, 96 h; in short: as §1
[10] = Cytotoxicity against human 498NL cells after 4 days by modified propidium iodide monolayer assay; format: functional, cell-based; settings: 96 h; in short: as §1
[11] = Cytotoxicity against human 1781L cells after 4 days by modified propidium iodide monolayer assay; format: functional, cell-based; settings: 96 h; in short: as §1
[12] = Cytotoxicity against human 462NL cells after 4 days by modified propidium iodide monolayer assay; format: functional, cell-based; settings: 96 h; in short: as §1
[13] = Cytotoxicity against human 1657L cells after 4 days by modified propidium iodide monolayer assay; format: functional, cell-based; settings: 96 h; in short: as §1
[14] = Cytotoxicity against human 289L cells after 4 days by modified propidium iodide monolayer assay; format: functional, cell-based; settings: 96 h; in short: as §1
[15] = Cytotoxicity against human 401NL cells after 4 days by modified propidium iodide monolayer assay; format: functional, cell-based; settings: 96 h; in short: as §1
[16] = Cytotoxicity against human 529L cells after 4 days by modified propidium iodide monolayer assay; format: functional, cell-based; settings: 96 h; in short: as §1
PANC-1 = assay: Cytotoxicity against human PANC1 cells after 4 days by modified propidium iodide monolayer assay; format: functional, cell-based; settings: PANC-1, 96 h; in short: as §1
T-24 = assay: Cytotoxicity against human T24 cells after 4 days by modified propidium iodide monolayer assay; format: functional, cell-based; settings: T-24, 96 h; in short: as §1
[17] = Cytotoxicity against human 1218L cells after 4 days by modified propidium iodide monolayer assay; format: functional, cell-based; settings: 96 h; in short: as §1
CWR22R = assay: Cytotoxicity against human 22RV1 cells after 4 days by modified propidium iodide monolayer assay; format: functional, cell-based; settings: 22Rv1, 96 h; in short: as §1
[18] = Cytotoxicity against human 536L cells after 4 days by modified propidium iodide monolayer assay; format: functional, cell-based; settings: 96 h; in short: as §1
[19] = Cytotoxicity against human 251L cells after 4 days by modified propidium iodide monolayer assay; format: functional, cell-based; settings: 96 h; in short: as §1
LNCaP = assay: Cytotoxicity against human LNCAP cells after 4 days by modified propidium iodide monolayer assay; format: functional, cell-based; settings: 96 h; in short: as §1
[20] = Cytotoxicity against human 393NL cells after 4 days by modified propidium iodide monolayer assay; format: functional, cell-based; settings: 96 h; in short: as §1
[21] = Cytotoxicity against human 1619L cells after 4 days by modified propidium iodide monolayer assay; format: functional, cell-based; settings: 96 h; in short: as §1
HT-29 = assay: Cytotoxicity against human HT29 cells after 4 days by modified propidium iodide monolayer assay; format: functional, cell-based; settings: HT-29, 96 h; in short: as §1
[22] = Cytotoxicity against human 1138L cells after 4 days by modified propidium iodide monolayer assay; format: functional, cell-based; settings: 96 h; in short: as §1
[23] = Cytotoxicity against human 944L cells after 4 days by modified propidium iodide monolayer assay; format: functional, cell-based; settings: 96 h; in short: as §1
[24] = Cytotoxicity against human 1121L cells after 4 days by modified propidium iodide monolayer assay; format: functional, cell-based; settings: 96 h; in short: as §1
[25] = Cytotoxicity against human 526L cells after 4 days by modified propidium iodide monolayer assay; format: functional, cell-based; settings: 96 h; in short: as §1
HCT-116 = assay: Cytotoxicity against human HCT116 cells after 4 days by modified propidium iodide monolayer assay; format: functional, cell-based; settings: HCT-116, 96 h; in short: as §1

## O=C1N/C=C/c2ccc(c(Br)c2)Oc2cc(cc(Br)c2O)CCNC(=O)/C(=N/O)Cc2ccc(c(Br)c2)Oc2cc(cc(Br)c2O)C/C1=N\O [BASTADIN 7]
HUVEC
  Activity: 37.3%

## O=C1NCCc2cc(Br)c(O)c(c2)Oc2c(Br)cc(cc2Br)[C@H](O)CNC(=O)/C(=N/O)Cc2cc(Br)c(O)c(c2)Oc2ccc(cc2Br)C/C1=N\O [BASTADIN 12]
HUVEC
  Activity: 27.6%

## O=C1NCCc2cc(Br)c(c(Br)c2)Oc2cc(cc(Br)c2O)CCNC(=O)/C(=N/O)C(O)c2cc(Br)c(c(Br)c2)Oc2cc(cc(Br)c2O)C/C1=N\O (stereo not given) [BASTADIN 24]
[1]
  IC50: 1.29 µg/mL (≈ 1.16 µM)
  IC70: 3.03 µg/mL (≈ 2.72 µM)
  IC90: 7.11 µg/mL (≈ 6.38 µM)
[2]
  IC50: 0.59 µg/mL (≈ 0.53 µM)
  IC70: 2.02 µg/mL (≈ 1.81 µM)
  IC90: 14.9 µg/mL (≈ 13.4 µM)
[3]
  IC50: 3.81 µg/mL (≈ 3.42 µM)
  IC70: 5.91 µg/mL (≈ 5.31 µM)
  IC90: 9.16 µg/mL (≈ 8.22 µM)
[4]
  IC50: 1.62 µg/mL (≈ 1.45 µM)
  IC70: 3.64 µg/mL (≈ 3.27 µM)
  IC90: 8.17 µg/mL (≈ 7.33 µM)
[5]
  IC50: 3.79 µg/mL (≈ 3.4 µM)
  IC70: 5.95 µg/mL (≈ 5.34 µM)
  IC90: 9.35 µg/mL (≈ 8.39 µM)
[6]
  IC50: 0.37 µg/mL (≈ 0.332 µM)
  IC70: 0.63 µg/mL (≈ 0.566 µM)
  IC90: 1.67 µg/mL (≈ 1.5 µM)
[7]
  IC50: 6.08 µg/mL (≈ 5.46 µM)
  IC70: 11.3 µg/mL (≈ 10.2 µM)
  IC90: 21.1 µg/mL (≈ 18.9 µM)
[8]
  IC50: 2.6 µg/mL (≈ 2.33 µM)
  IC70: 4.56 µg/mL (≈ 4.09 µM)
  IC90: 7.99 µg/mL (≈ 7.17 µM)
NCI-H460
  IC50: 4.31 µg/mL (≈ 3.87 µM)
  IC70: 6.08 µg/mL (≈ 5.46 µM)
  IC90: 8.57 µg/mL (≈ 7.69 µM)
[9]
  IC50: 1.5 µg/mL (≈ 1.35 µM)
  IC70: 3.36 µg/mL (≈ 3.02 µM)
  IC90: 7.54 µg/mL (≈ 6.77 µM)
OVCAR-3
  IC50: 3.66 µg/mL (≈ 3.29 µM)
  IC70: 5.72 µg/mL (≈ 5.13 µM)
  IC90: 8.94 µg/mL (≈ 8.02 µM)
SF-268
  IC50: 0.38 µg/mL (≈ 0.341 µM)
  IC70: 0.61 µg/mL (≈ 0.548 µM)
  IC90: 0.96 µg/mL (≈ 0.862 µM)
MCF7
  IC50: 1.46 µg/mL (≈ 1.31 µM)
  IC70: 3.37 µg/mL (≈ 3.03 µM)
  IC90: 7.78 µg/mL (≈ 6.98 µM)
DU-145
  IC50: 0.96 µg/mL (≈ 0.862 µM)
  IC70: 2.59 µg/mL (≈ 2.32 µM)
  IC90: 7.04 µg/mL (≈ 6.32 µM)
[10]
  IC50: 2.64 µg/mL (≈ 2.37 µM)
  IC70: 4.6 µg/mL (≈ 4.13 µM)
  IC90: 8.01 µg/mL (≈ 7.19 µM)
[11]
  IC50: 2.88 µg/mL (≈ 2.59 µM)
  IC70: 4.94 µg/mL (≈ 4.43 µM)
  IC90: 8.5 µg/mL (≈ 7.63 µM)
[12]
  IC50: 1.58 µg/mL (≈ 1.42 µM)
  IC70: 3.66 µg/mL (≈ 3.29 µM)
  IC90: 8.46 µg/mL (≈ 7.59 µM)
[13]
  IC50: 2.18 µg/mL (≈ 1.96 µM)
  IC70: 4.58 µg/mL (≈ 4.11 µM)
  IC90: 9.64 µg/mL (≈ 8.65 µM)
[14]
  IC50: 2.68 µg/mL (≈ 2.41 µM)
  IC70: 4.88 µg/mL (≈ 4.38 µM)
  IC90: 8.87 µg/mL (≈ 7.96 µM)
[15]
  IC50: 0.55 µg/mL (≈ 0.494 µM)
  IC70: 0.87 µg/mL (≈ 0.781 µM)
  IC90: 8.58 µg/mL (≈ 7.7 µM)
[16]
  IC50: 1.7 µg/mL (≈ 1.53 µM)
  IC70: 3.61 µg/mL (≈ 3.24 µM)
  IC90: 7.68 µg/mL (≈ 6.89 µM)
PANC-1
  IC50: 4.23 µg/mL (≈ 3.8 µM)
  IC70: 6.31 µg/mL (≈ 5.66 µM)
  IC90: 9.41 µg/mL (≈ 8.45 µM)
T-24
  IC50: 0.79 µg/mL (≈ 0.709 µM)
  IC70: 2.19 µg/mL (≈ 1.97 µM)
  IC90: 6.24 µg/mL (≈ 5.6 µM)
[17]
  IC50: 2.56 µg/mL (≈ 2.3 µM)
  IC70: 4.9 µg/mL (≈ 4.4 µM)
  IC90: 9.37 µg/mL (≈ 8.41 µM)
CWR22R
  IC50: 0.46 µg/mL (≈ 0.413 µM)
  IC70: 0.96 µg/mL (≈ 0.862 µM)
  IC90: 5.75 µg/mL (≈ 5.16 µM)
[18]
  IC50: 4.19 µg/mL (≈ 3.76 µM)
  IC70: 6.16 µg/mL (≈ 5.53 µM)
  IC90: 9.08 µg/mL (≈ 8.15 µM)
[19]
  IC50: 2.64 µg/mL (≈ 2.37 µM)
  IC70: 5.42 µg/mL (≈ 4.87 µM)
  IC90: 11.1 µg/mL (≈ 10 µM)
LNCaP
  IC50: 2.47 µg/mL (≈ 2.22 µM)
  IC70: 4.59 µg/mL (≈ 4.12 µM)
  IC90: 8.56 µg/mL (≈ 7.68 µM)
[20]
  IC50: 2.42 µg/mL (≈ 2.17 µM)
  IC70: 4.38 µg/mL (≈ 3.93 µM)
  IC90: 7.9 µg/mL (≈ 7.09 µM)
[21]
  IC50: 2.77 µg/mL (≈ 2.49 µM)
  IC70: 4.73 µg/mL (≈ 4.25 µM)
  IC90: 8.07 µg/mL (≈ 7.24 µM)
HT-29
  IC50: 2 µg/mL (≈ 1.8 µM)
  IC70: 3.85 µg/mL (≈ 3.46 µM)
  IC90: 7.44 µg/mL (≈ 6.68 µM)
[22]
  IC50: 1.4 µg/mL (≈ 1.26 µM)
  IC70: 3.3 µg/mL (≈ 2.96 µM)
  IC90: 7.74 µg/mL (≈ 6.95 µM)
[23]
  IC50: 2.28 µg/mL (≈ 2.05 µM)
  IC70: 4.54 µg/mL (≈ 4.08 µM)
  IC90: 9.02 µg/mL (≈ 8.1 µM)
[24]
  IC50: 1.51 µg/mL (≈ 1.36 µM)
  IC70: 3.43 µg/mL (≈ 3.08 µM)
  IC90: 7.81 µg/mL (≈ 7.01 µM)
[25]
  IC50: 1.22 µg/mL (≈ 1.1 µM)
  IC70: 3.24 µg/mL (≈ 2.91 µM)
  IC90: 8.63 µg/mL (≈ 7.75 µM)
HCT-116
  IC50: 3.87 µg/mL (≈ 3.47 µM)
  IC70: 5.71 µg/mL (≈ 5.13 µM)
  IC90: 8.4 µg/mL (≈ 7.54 µM)
